One series deals with Vaccinia virus. In words: Antiviral activity against Vaccinia virus IHD infected in African green monkey BGM cells after 6 days by plaque reduction assay. The series is classed as functional. The conditions noted are these: Orthopoxvirus vaccinia, 144 h, read-out: ED50 (the source's name). Background: Plaque reduction counts the foci of infection that form in a cell layer.
Series [1] concerns L1210. In words: Antitumor activity against mouse L1210 cells allografted in BDF1 mouse assessed as increase in life span at 500 mg/kg, sc administered 10 days prior to infection relative to control. In kind it is functional. The settings on record: route subcutaneous. The essentials:
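Single subcutaneous dose given 10 days before infection of mice with L1210 cells; activity expressed as percent increase in life span relative to untreated controls.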

A further series has as its system HeLa. In words: Cytotoxicity against human HeLa cells after 48 hrs by Coulter counting analysis. The series is classed as functional. The conditions noted are these: read-out: ED50 (the source's name). An outline of the steps:
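HeLa cells (10⁵) were grown for 2 days at 37° in MEM with 10% bovine serum. The medium was then replaced with fresh medium containing serial compound dilutions. After 48 h, cells were dispersed with 0.02% trypsin and 0.04% versene and counted on a Coulter counter. The result is expressed as ED50 in μg/ml.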

Series [2] has as its system L1210. Briefly: Antitumor activity against mouse L1210 cells allografted in BDF1 mouse assessed as increase in life span at 1000 mg/kg, ip administered as single dose 24 hrs post-implantation measured up to 30 days relative to control. The conditions noted are these: route intraperitoneal. The series is classed as functional. The essentials: (§1)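 BDF1 mice inoculated ip with 1-2 × 10⁵ L1210 cells; 24 h later a single ip dose given as solution or suspension in aqueous 0.9% NaCl, 0.4% polysorbate 80, 0.5% low-viscosity sodium carboxymethylcellulose, 0.9% benzyl alcohol. Mice held on normal diet for 30 days. Groups of eight to ten animals; percent increase in life span versus untreated infected controls, with 30-day survivors counted.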

In series [3] the test system is L1210. Briefly: Antitumor activity against mouse L1210 cells allografted in BDF1 mouse assessed as survival at 1000 mg/kg, ip administered as single dose 24 hrs post-implantation after 30 days. In kind it is functional, organism-based. Further details: dose 1000 mg/kg. The essentials: (§2)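 BDF1 mice were inoculated ip with 1-2 × 10⁵ L1210 cells. After 24 h, one ip dose was given as a solution or suspension in aqueous 0.9% NaCl, 0.4% polysorbate 80, 0.5% low-viscosity Na carboxymethylcellulose and 0.9% benzyl alcohol. Mice were followed for 30 days, with 8-10 per group. The read-out is % increase in life span versus infected controls, plus the count of 30-day survivors.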

Series [4] relates to L1210. Briefly: Antitumor activity against mouse L1210 cells allografted in BDF1 mouse assessed as increase in life span at 200 mg/kg, ip administered as single dose 24 hrs post-implantation measured up to 30 days relative to control. In kind it is functional. The conditions noted are these: route intraperitoneal. An outline of the steps:
as §1

Series [5] has as its system L1210. Briefly: Antitumor activity against mouse L1210 cells allografted in BDF1 mouse assessed as survival at 200 mg/kg, ip administered as single dose 24 hrs post-implantation after 30 days. In kind it is functional, organism-based. Set-up: dose 200 mg/kg. The essentials: as §2
For the next series, the system named is Herpesviridae sp. Briefly: Antiviral activity against Herpes simplex virus HF infected in African green monkey BGM cells after 6 days by plaque reduction assay. In kind it is functional. The settings on record: 144 h, read-out: ED50 (the source's name). The essentials:
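Quantitative plaque reduction assay. Confluent BGM monolayers were infected with 100-200 pfu of HSV (HF strain) and overlaid with 1.25% agar in MEM with 2.0% bovine serum containing graded compound concentrations. A second overlay with neutral red (1:20000) was added on day 4, and plaques were counted on day 6. ED50, the μM concentration giving 50% plaque reduction, was taken from a probability plot of % inhibition against concentration.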

The test system of series [6] is L1210. Briefly: Antitumor activity against mouse L1210 cells allografted in BDF1 mouse assessed as survival at 500 mg/kg, ip administered as single dose 24 hrs post-implantation after 30 days. In kind it is functional, organism-based. Further details: dose 500 mg/kg. An outline of the steps: as §2
Series [7] relates to L1210. Briefly: Antitumor activity against mouse L1210 cells allografted in BDF1 mouse assessed as increase in life span at 2000 mg/kg, ip administered as single dose 24 hrs post-implantation measured up to 30 days relative to control. The series is classed as functional. The settings on record: route intraperitoneal. An outline of the steps: as §1
The subject of series [8] is unidentified influenza virus. Briefly: Antiviral activity against Influenza virus […] infected in monkey LLC-MK2 cells after 5 days by pulp disk diffusion assay. The series is classed as functional, organism-based. The essentials: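 Pulp disk diffusion screen: LLCMK2 cells infected with 200 pfu influenza Ao/WSN in presence of trypsin; filter paper disk loaded with 50 μg compound; antiviral activity read as diameter of plaque-inhibition zone on day 5.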
For orientation: A growth-free zone around the sample is the usual read-out of agar diffusion tests.

A further series deals with Measles morbillivirus. Briefly: Antiviral activity against Measles virus infected in African green monkey BGM cells after 5 days by pulp disk diffusion assay. The series is classed as functional, organism-based. The essentials: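 Preliminary pulp disk diffusion screen. BGM cells were infected with 200 pfu of measles virus. A filter paper disk impregnated with 50 μg of compound was applied. Activity was scored as the diameter of the zone of plaque inhibition on day 5.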

Series [9] has as its system Mus musculus. Briefly: Toxicity in BDF1 mouse allografted with mouse L1210 cells at 3000 mg/kg, ip. The series is classed as organism-based. Further details: dose 3000 mg/kg, route intraperitoneal. The conditions noted are these: in vivo. The essentials: as §2
For another series, the system named is BGM. In words: Antiviral activity against Poliovirus type 1 Mahoney infected in African green monkey BGM cells after 5 days by pulp disk diffusion assay. The series is classed as functional, cell-based. The settings on record: Human poliovirus 1 Mahoney. An outline of the steps: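 Pulp disk diffusion screen: BGM African green monkey kidney cells infected with 200 pfu Mahoney type I poliovirus; filter paper disk loaded with 50 μg compound; antiviral activity read as diameter of plaque-inhibition zone on day 5.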

Series [10] in a line: Half life in human. In kind it is ADME, organism-based. The settings on record: in vivo.
Series [11] deals with Mus musculus. In words: Toxicity in BDF1 mouse allografted with mouse L1210 cells assessed as reduction in average life span at 200 mg/kg, ip administered as single dose 24 hrs post-implantation measured up to 30 days relative to control. Further details: dose 200 mg/kg, route intraperitoneal. The conditions noted are these: in vivo. In kind it is organism-based. The essentials: as §2

Series [12] relates to Mus musculus. Briefly: Toxicity in BDF1 mouse allografted with mouse L1210 cells assessed as reduction in survival at 200 mg/kg, ip administered as single dose 24 hrs post-implantation measured up to 30 days relative to control. The settings on record: in vivo. Further details: dose 200 mg/kg, route intraperitoneal. In kind it is organism-based. The essentials: as §1

Calls of active or inactive are those of the source. The calls are words filed in the database; no cut-off is given here.

Turning to `CCCCCCCCCCCCCC(=O)O[C@H]1[C@@H]2Oc3nc(=N)ccn3[C@@H]2O[C@@H]1CO.Cl`, the EC50 with Vaccinia virus turned out to be 340 nM; with HeLa, 0.2 µg/mL; with Herpesviridae sp., 1350 nM. The ILS at 500 mg/kg with L1210 [1] was 64%. In the series with L1210 [2], the ILS at 1000 mg/kg is above 280%. Further, the outcome in the series with L1210 [3] was Active. In addition, the ILS at 200 mg/kg with L1210 [4] was found to be 100%. In the series on L1210 [5], the result was inactive.
On to `Cl.N=c1ccn2c(n1)O[C@H]1[C@H](O)[C@@H](CO)O[C@H]12` [ANCITABINE HYDROCHLORIDE], for which the EC50 with Vaccinia virus came to 410 nM; in the series on HeLa, 0.05 µg/mL; with Herpesviridae sp. it was 700 nM. For the same molecule, the ILS at 1000 mg/kg in the series on L1210 [2] turned out to be 89%. The result (with L1210 [6]; with L1210 [3]; in the series with L1210 [5]; in series [8]; in the series with Measles morbillivirus; in the series with BGM) was inactive. Also, in the series with L1210 [4], the ILS at 200 mg/kg was 25%. The ILS at 2000 mg/kg with L1210 [7] was above 151%. Also, the Activity result in the series on Mus musculus [9] is “Toxic”.
What is called half-life is how long it takes for the measured level to halve. In series [10], `Nc1ccn([C@@H]2O[C@H](CO)[C@@H](O)[C@@H]2O)c(=O)n1` [CYTARABINE] came in with a half-life of 12 min.
For `CCCCCCC/C=C/C(=O)O[C@H]1[C@@H]2Oc3nc(=N)ccn3[C@@H]2O[C@@H]1CO.Cl`, the EC50 came out at 150 nM in the series with Vaccinia virus, 0.06 µg/mL with HeLa and 210 nM in the series on Herpesviridae sp.. The ILS in the series with Mus musculus [11] is reported as -83%. Further, the Activity result in the series with Mus musculus [12] is “Toxic”.

Values taken from ChEMBL document CHEMBL3271997, “Reactions of 2-acyloxyisobutyryl halides with nucleosides. 6. Synthesis and biological evaluation of some 3'-acyl derivatives of 2,2'-anhydro-1-(beta-D-arabinofuranosyl)cytosine hydrochloride” (J Med Chem, 1976).
